# Compound activity deposited in PubChem BioAssay by several laboratories.
# This is a sample that favours compounds with a hit; in the whole collection about 9.2% have one here.
# ERa coact pot: enhancers of ERα–SRC-1 coactivator binding, primary screen, biochemical, TR-FRET, ERα LBD, low estradiol; TR-FRET ERalpha-LBD/SRC-Cy5 coactivator binding, 2 h; 100 = basal binding, no effect; actives 1.3% (n = 86,000); coactivator binding (% of control), % at 25.6 µM; in the data active = activity above about 200%;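 note: binding measured in presence of low estradiol as agonist stimulus; 0% = peptide alone without receptor and 100% = receptor with peptide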
# Target sequence (P03372 whole entry, looked up, the tested form may be a part): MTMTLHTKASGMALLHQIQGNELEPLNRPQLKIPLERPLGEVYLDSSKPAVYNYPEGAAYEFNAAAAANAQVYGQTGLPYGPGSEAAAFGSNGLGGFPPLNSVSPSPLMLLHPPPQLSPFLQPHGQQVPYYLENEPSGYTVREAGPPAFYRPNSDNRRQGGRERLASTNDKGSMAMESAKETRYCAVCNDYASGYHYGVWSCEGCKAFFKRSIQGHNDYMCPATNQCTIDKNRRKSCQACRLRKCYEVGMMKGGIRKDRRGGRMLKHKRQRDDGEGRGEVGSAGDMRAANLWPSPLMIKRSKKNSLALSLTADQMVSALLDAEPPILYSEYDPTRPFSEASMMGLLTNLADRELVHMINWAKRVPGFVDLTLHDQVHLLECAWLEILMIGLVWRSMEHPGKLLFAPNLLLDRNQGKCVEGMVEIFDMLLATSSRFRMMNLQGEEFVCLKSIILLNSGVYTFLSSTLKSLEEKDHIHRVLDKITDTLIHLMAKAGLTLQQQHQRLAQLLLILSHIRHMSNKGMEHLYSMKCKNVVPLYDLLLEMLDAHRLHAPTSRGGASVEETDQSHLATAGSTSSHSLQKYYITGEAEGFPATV
# H69AR inhibit: proliferation blockers of H69AR lung cancer cells, primary screen, cell-based, human, 86K library; H69AR lung tumor viability, ATP luminescence, 72 h; active compounds read low; viability, % at 10 µM; actives 6% (n = 85,000); AID 598, 2007;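 active = viability at or below 40%; inactive = viability above 40%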;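 note: multidrug resistant small cell line overexpressing MRP-1 efflux transporter; 100% = mean luminescence of untreated control wells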
# ERb coact inh: inhibitors of ERβ-SRC1 coactivator interaction, primary screen, biochemical, TR-FRET, ERβ LBD, SRC-1 peptide | Estrogen receptor beta (Homo sapiens), Q92731 | TR-FRET ER-beta LBD / SRC1-Cy5 peptide binding; receptor agonist-loaded with 1 µM estradiol | inhibition, % at 25.6 µM | actives 1.3% (n = 86,000);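 active = compounds whose percent inhibition of the receptor-coactivator binding signal exceeds about 50% in the single-dose screen, limit read from the data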;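 note: 0% = receptor plus peptide wells without compound and 100% = peptide-only wells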
# HUVEC inhibit: inhibitors of HUVEC proliferation, primary screen, cell-based, 384-well; CellTiter-Glo luminescence, 72 h; active compounds read low; viability, % at 10 µM (by protocol); actives 1.1% (n = 86,000); AID 648, 2007;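 active = viability at or below 30%; inactive = viability above 30%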;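 note: 100% = median luminescence of DMSO-only cell control wells on each plate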
# Lung fibro prol: antiproliferative effect on LL 47 fibroblasts – human, LL 47 cells, CellTiter-Glo luminescence, primary screen | actives 1.1% (n = 85,000) | viability, % at 10 µM | LL 47 human lung fibroblast viability, ATP luminescence; active compounds read low;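 active = viability at or below 50% in the single dose screen; inactive = viability above 50%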;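 note: compound exposure lasted 72 h before the ATP readout; 100% = median luminescence of untreated cell-only wells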
#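 Assay system: human lung fibroblast line LL 47, low passage. Input: 1,150 fibroblasts seeded per well. Times: overnight cell rest, 72 h compound treatment at 37 °C. Evaluation: % viability of median cell-only signal. Technique: luminescent ATP detection, CellTiter-Glo. Control set: cell-only wells, no compound.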
# ERa SRC1 inh: ERα–SRC-1 coactivator interaction inhibitors, primary screen, biochemical, TR-FRET, ERα LBD, estradiol-bound. AID 629, 2007. inhibition, % at 25.6 µM. actives 1.7% (n = 86,000). TR-FRET ER-alpha LBD / SRC-1 peptide. Estrogen receptor (Homo sapiens), P03372; in the data active = inhibition above about 50%;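 note: 0% = receptor plus peptide control and 100% = peptide only without receptor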
# Numbers without * were called inactive; [ ] = dose if it differs, or a comment.
SMILES,ERa coact pot,H69AR inhibit,ERb coact inh,HUVEC inhibit,Lung fibro prol,ERa SRC1 inh
COc1ccc(N2CCN(C(=O)CCc3ccc(S(=O)(=O)NCC(C)C)cc3)CC2)cc1,117,67,-7,101,94,-7
Cc1cccc(N2CCN(C(=O)c3c(C)nn(Cc4ccccc4Cl)c3C)CC2)c1C,106,49,-6,58,96,-3
CSc1ncc(Cl)c(C(=O)C(C#N)c2nc3c(C)cc(C)cc3c(=O)[nH]2)n1 (configuration not stated),76,86,6,52,95,11
O=C(Cc1cccs1)NCc1cccs1,91,107,11,90,102,3
COc1cc(C(=O)Oc2ccccc2N)cc(OC)c1OC,116,86,13,95,117,5
COc1ccc(-c2cc(=O)n(-c3nc4ccccc4[nH]3)[nH]2)cc1,72,40*,-13,10*,61,-30
CC(=O)N1CCc2cc(S(=O)(=O)NC(CC(C)C)C(=O)Nc3ccc4c(c3)OCCO4)ccc21 (configuration not stated),111,101,10,105,97,3
Cc1ccc(OCC(O)Cn2c(=N)n(Cc3ccccc3)c3ccccc32)cc1 (configuration not stated),90,88,-4,6.5*,1.9*,1
COc1ccc(C(=O)Nc2nnc(-c3ccco3)s2)cc1,463*[fluorescence artefact?],8.2*,30,55,97,4
Cc1nc2ccccn2c1-c1csc(NCc2ccco2)n1,96,78,-6,98,91,-10
CS(=O)(=O)Nc1cccc2cccnc12,129,65,-5,90,90,-11
CCCC(O)(c1ccc(Cl)cc1)C(CN1CCOCC1)c1ccccc1 (configuration not stated),106,40*,4,106,96,4
O=C(Cn1cc(C(=O)c2cccs2)c2ccccc21)NCc1ccc2c(c1)OCO2,142,95,-1,79,93,7
O=C(Nc1cnn(Cc2ccc(Cl)cc2Cl)c1)c1cc(-c2cccs2)on1,157,19*,23,66,97,51*[fluorescence artefact?]
CCCNC(=O)NC(=O)CSc1ccc2c(c1)OCCO2,91,78,-1,100,101,-3
CCC(Sc1nc2cc3c(cc2c(=O)n1Cc1ccco1)OCO3)C(=O)Nc1cccc(OC)c1 (configuration not stated),110,11*,12,4.1*,36*,8
CCN(CCNC(=O)Nc1ccc(Cl)cc1)c1ccccc1,139,7.2*,2,102,96,-4
CC(C)C[C@H](N)c1nnc(S(=O)(=O)Cc2ccc(F)cc2)o1,85,5.9*,5,100,67,-3
CCC(C)NS(=O)(=O)c1ccc(NC(=O)c2c(-c3ccccc3)noc2C)cc1 (configuration not stated),87,97,-5,88,81,0
O=C(Oc1cccc(-n2cnnn2)c1)c1sc2ccccc2c1Cl,246*,99,7,88,102,19
CCOc1ccc2nc(NC(=O)Nc3cccs3)sc2c1,88,35*,25,60,89,2
COc1cccc(C(=O)Oc2c(CN3CCOCC3)cc(Cl)c3cccnc23)c1,90,1.5*,-8,72,6.5*,-8
Cc1cccc(C(=O)Nc2ccc(O)cc2)c1,106,85,14,76,91,6
CC(C)Oc1ccc(C(CC(=O)O)NC(=O)c2cccs2)cc1 (configuration not stated),92,95,4,99,103,-4
Cc1ccc(S(=O)(=O)N2CCN(C3CC(=O)N(CCc4ccccc4)C3=O)CC2)cc1C (configuration not stated),110,97,1,89,100,4
SMILES,ERa coact pot,H69AR inhibit,ERb coact inh,HUVEC inhibit,Lung fibro prol,ERa SRC1 inh
COCCN1Cc2cccc(C(=O)Nc3ccc(S(=O)(=O)N4CCCCCC4)cc3)c2C1=O,104,25*,-4,47,79,-12
COc1ccc(CNC(=O)c2cc3c(=O)n4ccccc4nc3n(Cc3ccco3)c2=N)cc1,36,52,57*[fluorescence artefact?],81,104,91*[fluorescence artefact?]
CC(C(=O)Nc1sc2c(c1C(=O)NCc1ccco1)CCCC2)N1C(=O)c2ccccc2C1=O (configuration not stated),95,23*,4,85,100,3
COc1ccc(-c2nn(-c3ccccc3)cc2C(=O)n2nnc3ccccc32)cc1,140,23*,7,77,99,5
c1ccc(-c2nc(N3CCNCC3)nc3ccccc23)cc1,100,4.4*,7,63,88,2
CCOc1cccc2cc(C(=O)NCc3cccnc3)c(=O)oc12,174,88,-1,92,93,4
CN(C)S(=O)(=O)n1cnc2ccccc21,98,95,-9,90,101,-6
N#Cc1c2n(c(=S)n(-c3ccccn3)c1=O)CCCCC2,79,82,52*[fluorescence artefact?],90,98,14
O=C(CN(Cc1ccccc1F)C(=O)Cn1nnc(-c2cccs2)n1)NC1CCCCC1,103,95,13,110,96,20
CC1CCN(S(=O)(=O)c2ccc(S(=O)(=O)N3CCCN(Cc4ccccc4)C3)cc2)CC1,115,80,-7,81,99,-8
CC1CCCN(C(=O)COC(=O)c2n[nH]c3ccccc23)C1 (configuration not stated),114,106,-7,93,101,57*
O=C1c2cccnc2C(=O)N1c1cccc(-c2nc3ccccc3o2)c1,59,95,33,95,104,53*[fluorescence artefact?]
Cc1cccc(-n2ccnc2SCC(=O)Nc2nccs2)c1C,108,82,-5,97,77,3
Cc1cc(C(F)(F)F)c2c(N)c(C(=O)Nc3cc(C)on3)sc2n1,214*[fluorescence artefact?],72,20,101,99,2
O=c1c2ccccc2nc(-c2cccc(Cl)c2)n1O,93,23*,7,100,101,4
CCOC(=O)C1=C(C)NC(SCc2cc(=O)[nH][nH]2)=C(C#N)C1c1cccs1 (configuration not stated),60,94,17,94,110,15
